Molecules are shown by their SMILES. In brackets after ≈: the same amount, converted by molar mass. Activity calls are given as the source filed them.

Assay [1] concerns Mycolicibacterium smegmatis. In words: Antitubercular activity against Mycobacterium smegmatis ATCC 35797 at 200 ug/ml after 48 hrs by agar dilution method. The format is functional, organism-based. In outline: (§1)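 Agar dilution MIC method. Compounds were dissolved in DMSO at 1 mg/ml and mixed into molten agar at 200 µg/ml. Active compounds were further diluted through 100, 50, 25, 12.5 and 6.25 down to 0.625 µg/ml. Plates had 3–4 mm agar depth. Inocula were overnight Mueller–Hinton broth cultures diluted 1:100 and radially streaked, then incubated 35 °C for 48 h. Isoniazid was the reference; drug-free and DMSO controls were included.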

Assay [2] deals with Mycolicibacterium smegmatis. The assay is described as follows: Antitubercular activity against Mycobacterium smegmatis ATCC 35797 after 48 hrs by agar dilution method. The format is functional. The note with it: ATCC 35797, 48 h. The essentials:
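MIC by agar dilution, NCCLS-like protocol. A 1 mg/ml DMSO stock is diluted in 10% molten agar to 200 µg/ml, then 100, 50, 25, 12.5, 6.25 down to 0.625 µg/ml. Plates are 3–4 mm deep. Overnight Mueller–Hinton cultures are diluted 1:100 and streaked radially. Incubation is 35 °C for 48 h. The control is DMSO in medium.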
A general note: In agar dilution the substance is mixed into plates at graded concentrations.

Assay [3] has as its system Mycobacterium intracellulare. The assay is described as follows: Antitubercular activity against Mycobacterium intracellular ATCC 35743 after 48 hrs by agar dilution method. As to conditions: ATCC 35743, 48 h. The format is functional. In outline:
as §1

For assay [4], the system named is Mycobacterium xenopi. In words: Antitubercular activity against Mycobacterium xenopi ATCC 14470 at 200 ug/ml after 48 hrs by agar dilution method. The format is functional, organism-based. In outline:
(§2)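 Agar dilution screen. Compounds are dissolved in DMSO at 1 mg/ml stock and mixed into 10% molten agar to 200 µg/ml. Plates are poured 3–4 mm deep. Overnight Mueller–Hinton broth cultures are diluted 1:100 and streaked radially. Plates are incubated at 35 °C for 48 h. Controls are strain with DMSO and medium only.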

Assay [5] relates to Mycobacteroides chelonae. In words: Antitubercular activity against Mycobacterium chelonae ATCC 35751 at 200 ug/ml after 48 hrs by agar dilution method. The format is functional, organism-based. In outline: as §2
Assay [6] concerns Mycobacterium intracellulare. The assay is described as follows: Antitubercular activity against Mycobacterium intracellular ATCC 35743 at 200 ug/ml after 48 hrs by agar dilution method. The class given is functional, organism-based. The essentials: as §2
The test system of assay [7] is Mycobacteroides chelonae. The assay is described as follows: Antitubercular activity against Mycobacterium chelonae ATCC 35751 after 48 hrs by agar dilution method. The class given is functional. As to conditions: ATCC 35751, 48 h. The essentials: as §1
The test system of assay [8] is Mycobacterium xenopi. In words: Antitubercular activity against Mycobacterium xenopi ATCC 14470 after 48 hrs by agar dilution method. The format is functional. The note with it: ATCC 14470, 48 h. The essentials:
as §1

Assay [9] relates to Mycolicibacterium smegmatis. In words: Ratio of compound MIC to isoniazid MIC for Mycobacterium smegmatis ATCC 35797. The class given is functional.
In assay [10] the test system is Mycobacterium intracellulare. The assay is described as follows: Ratio of compound MIC to isoniazid MIC for Mycobacterium intracellular ATCC 35743. The format is functional.
Assay [11] relates to Mycobacterium xenopi. The assay is described as follows: Ratio of compound MIC to isoniazid MIC for Mycobacterium xenopi ATCC 14470. The format is functional.
The subject of assay [12] is Mycobacteroides chelonae. The assay is described as follows: Ratio of compound MIC to isoniazid MIC for Mycobacterium chelonae ATCC 35751. The class given is functional.

What is called MIC is the smallest concentration in the dilution series that meets the test's criterion for growth inhibition. Turning to `CCn1cc(C(=O)N/N=C2\C(=O)N(CN3CCN(C)CC3)c3ccccc32)c(=O)c2ccc(C)nc21`, in assay [1], the MIC entry was “inactive”.
On the same count and under the same terms, as for `CCN(CC)CN1C(=O)/C(=N\NC(=O)c2cn(CC)c3nc(C)ccc3c2=O)c2ccccc21`, the entry is “inactive”.
Regarding `CCn1cc(C(=O)N/N=C2\C(=O)N(C)c3ccccc32)c(=O)c2ccc(C)nc21`, the MIC in assay [2] and in assay [3] was 200 µg/mL (≈ 514 µM) each time. Also, the MIC entry in the assay on Mycobacterium xenopi [4] and in the assay with Mycobacteroides chelonae [5] was “inactive” each time.
With `C=CCN1C(=O)/C(=N\NC(=O)c2cn(CC)c3nc(C)ccc3c2=O)c2ccccc21`, in assay [1], the MIC entry was “inactive”.
The same measure, in the same setting: then `CCN(CC)CN1C(=O)/C(=N\NC(=O)c2cn(CC)c3nc(C)ccc3c2=O)c2cc(Br)ccc21`, with “inactive”.
`CCn1cc(C(=O)N/N=C2\C(=O)Nc3ccccc32)c(=O)c2ccc(C)nc21`: inhibition of growth in assay [2] (MIC) required 100 µg/mL (≈ 266 µM). Also, the MIC entry (in assay [6]; in the assay with Mycobacterium xenopi [4]; with Mycobacteroides chelonae [5]) was “inactive” in each case.
Take `CCN1C(=O)/C(=N\NC(=O)c2cn(CC)c3nc(C)ccc3c2=O)c2ccccc21`: the MIC (in [2]; in the assay with Mycobacteroides chelonae [7]; in assay [3]; in the assay with Mycobacterium xenopi [8]) was 200 µg/mL (≈ 496 µM) throughout.
In the case of `CCn1cc(C(=O)N/N=C2\C(=O)N(Cc3ccccc3)c3ccc(Br)cc32)c(=O)c2ccc(C)nc21`, the MIC (in [2]; against Mycobacteroides chelonae [7]; in assay [3]; in the assay with Mycobacterium xenopi [8]) was 50 µg/mL (≈ 91.8 µM) each time.
Take `NNC(=O)c1ccncc1` [ISONIAZID]: the MIC (in [2]; in the assay on Mycobacteroides chelonae [7]; in [3]; with Mycobacterium xenopi [8]) was 12.5 µg/mL (≈ 91.1 µM) each time.
Take `CCn1cc(C(=O)N/N=C2\C(=O)Nc3ccc(Br)cc32)c(=O)c2ccc(C)nc21`: in assay [2], the MIC is 200 µg/mL (≈ 440 µM). The MIC result (in assay [6]; in the assay on Mycobacterium xenopi [4]; in the assay with Mycobacteroides chelonae [5]) was “inactive” each time.
Consider `CCCN1C(=O)/C(=N\NC(=O)c2cn(CC)c3nc(C)ccc3c2=O)c2ccccc21`, for which the MIC result in [1] is “inactive”.
For `CCn1cc(C(=O)N/N=C2\C(=O)N(Cc3ccccc3)c3ccccc32)c(=O)c2ccc(C)nc21`, the MIC (in assay [2]; in the assay with Mycobacteroides chelonae [7]; in assay [3]; against Mycobacterium xenopi [8]) was 0.625 µg/mL (≈ 1.34 µM) each time. Besides, the Ratio (in [9]; in assay [10]; with Mycobacterium xenopi [11]; in the assay with Mycobacteroides chelonae [12]) was 20 each time.
`CCN1C(=O)/C(=N\NC(=O)c2cn(CC)c3nc(C)ccc3c2=O)c2cc(Br)ccc21`: the MIC (in [2]; in [3]; in the assay with Mycobacterium xenopi [8]) was 100 µg/mL (≈ 207 µM) in each case. The MIC entry in the assay with Mycobacteroides chelonae [5] is “inactive”.
Turning to `CCCN1C(=O)/C(=N\NC(=O)c2cn(CC)c3nc(C)ccc3c2=O)c2cc(Br)ccc21`, in assay [1], the MIC result is “inactive”.
Still for that read-out and setting: as for `C=CCN1C(=O)/C(=N\NC(=O)c2cn(CC)c3nc(C)ccc3c2=O)c2cc(Br)ccc21`, the entry is “inactive”.
Regarding `CCn1cc(C(=O)N/N=C2\C(=O)N(C)c3ccc(Br)cc32)c(=O)c2ccc(C)nc21`, in [1], the MIC entry was “inactive”.

Values taken from ChEMBL document CHEMBL1250489, “Schiff bases of indoline-2,3-dione (isatin) derivatives and nalidixic acid carbohydrazide, synthesis, antitubercular activity and pharmacophoric model building” (2010).
